Assay outcomes deposited in PubChem BioAssay by several laboratories.
A selection: hits, their analogues and other compounds. The true share with any hit is near 1.4%.
MOR-DOR ag – agonists of human mu-delta opioid receptor heterodimerization; P35372+P41143; cells, OPRM1-OPRD1 heterodimerization, luminescence; activation, % at 9.3 µM; 340,000 compounds, 0.3% hits; in the data active = activation above about 18%
OPRM1-OPRD1 inv – inverse agonists of human mu-delta opioid receptor heterodimerization | inhibition, % at 9.3 µM | cell-based MOR-DOR heterodimer luminescence, inverse agonism | 340,000 compounds, 0.21% hits | P35372+P41143; in the data active = inhibition above about 22%, passing the limit was not always enough
HTR5A inv ag – HTR5A inverse agonism, opioid heterodimer counter-screen. HTR5A cell line, luminescence. 340,000 compounds, 0.083% hits. AID 504634. inhibition, % at 9.3 µM. P47898; in the data active = inhibition mostly above about 23%, no sharp cut-off; inactive = mostly below about 18%
Target sequence (P47898 whole entry, looked up): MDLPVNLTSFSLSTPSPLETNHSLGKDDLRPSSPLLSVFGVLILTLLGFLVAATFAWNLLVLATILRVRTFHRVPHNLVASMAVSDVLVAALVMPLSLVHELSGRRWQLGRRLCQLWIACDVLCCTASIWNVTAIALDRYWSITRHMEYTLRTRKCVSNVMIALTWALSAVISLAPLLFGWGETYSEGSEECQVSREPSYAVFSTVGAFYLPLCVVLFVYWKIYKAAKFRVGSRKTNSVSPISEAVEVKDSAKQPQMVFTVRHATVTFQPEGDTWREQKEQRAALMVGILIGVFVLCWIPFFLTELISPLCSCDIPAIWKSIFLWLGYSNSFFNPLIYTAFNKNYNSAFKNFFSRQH
HTR5A ag – HTR5A agonism, opioid heterodimer counter-screen; 340,000 compounds, 0.61% hits; P47898; HTR5A agonist assay, luminescence, cell-based; activation, % at 9.3 µM; in the data active = activation mostly above about 9.5%, no sharp cut-off; inactive = mostly below about 7.6%
DAGLB inhibitor – diacylglycerol lipase beta (human) inhibition; 340,000 compounds, 0.059% hits; inhibition, % at 5.17 µM; Q8NCG7; HEK293T DAGLB membrane lysate, EnzChek fluorogenic substrate; in the data active = inhibition above about 34%
Arr AP2 block – blocks beta-arrestin peptide binding to AP2 adaptin; FITC-arrestin peptide / GST-AP2 beads, flow cytometry; AP2 beta2 appendage carries R879A mutation; inhibition, % at 10 µM; 340,000 compounds, 0.31% hits;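 active = inhibition above a set limit, near 3 SD of compounds lacking own fluorescence, cut at about 54% in these data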
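System: GST-AP2 R879A bound to glutathione beads, E. coli-expressed. Also added: 50 nM FITC-arrestin peptide. Schedule: compound with beads 12 min RT, then probe 1 h RT. Signal: bead flow cytometry, FITC channel. Read-out basis: percent response.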
Hits are given with their value.

O=C(O)/C=C/C(=O)N1CCN(c2ccccc2F)CC1 was read as MOR-DOR ag inactive, OPRM1-OPRD1 inv inactive, HTR5A inv ag inactive, HTR5A ag inactive, DAGLB inhibitor inactive and Arr AP2 block inactive.
`CCOCc1nnc(NC(=O)c2cc(OC)c(OC)cc2[N+](=O)[O-])s1` gave MOR-DOR ag inactive, OPRM1-OPRD1 inv inactive, HTR5A inv ag inactive, HTR5A ag 12, DAGLB inhibitor inactive and Arr AP2 block inactive.
`O=C(COc1ccc2oc(-c3ccccc3)cc(=O)c2c1)Nc1ccccc1` gave MOR-DOR ag inactive, OPRM1-OPRD1 inv inactive, HTR5A inv ag inactive, HTR5A ag 12, DAGLB inhibitor inactive and Arr AP2 block inactive.
For Cc1ccc(NC(=O)COC(=O)C2CC2(Cl)Cl)cc1C (stereo unspecified) the results were MOR-DOR ag inactive, OPRM1-OPRD1 inv inactive, HTR5A inv ag inactive, HTR5A ag 9.0, DAGLB inhibitor inactive and Arr AP2 block inactive.
For N#CCCN(C(=O)COC(=O)CCc1nc2ccccc2c(=O)[nH]1)c1ccc(F)cc1 the results were MOR-DOR ag inactive, OPRM1-OPRD1 inv inactive, HTR5A inv ag inactive, HTR5A ag 10, DAGLB inhibitor inactive and Arr AP2 block inactive.
Screening Cc1ccccc1/C(N)=N/OC(=O)c1cccs1 returned MOR-DOR ag inactive, OPRM1-OPRD1 inv inactive, HTR5A inv ag inactive, HTR5A ag 12, DAGLB inhibitor inactive and Arr AP2 block inactive.
Cc1ccc(C(=O)O)cc1NC(=O)CCc1c(C)noc1C was read as DAGLB inhibitor inactive.
For CCN(CC1CCCO1)C(=O)CCc1nnc(CCc2ccccc2)o1 (stereo unspecified) the results were DAGLB inhibitor inactive.
`O=C(NCC1CCN(Cc2ccccc2F)CC1)Nc1cccc(Br)c1` gave MOR-DOR ag inactive, OPRM1-OPRD1 inv inactive, HTR5A inv ag inactive, HTR5A ag 14, DAGLB inhibitor inactive and Arr AP2 block inactive.
Screening O=C(Nc1nnc(Cc2c[nH]c3ccccc23)s1)c1ccc(Cl)cc1Cl returned MOR-DOR ag inactive, OPRM1-OPRD1 inv inactive, HTR5A inv ag inactive, HTR5A ag inactive, DAGLB inhibitor inactive and Arr AP2 block inactive.
Screening O=C(Nc1ccc(Cl)cc1)c1cc2c(cc1O)[nH]c1ccccc12 returned MOR-DOR ag inactive, OPRM1-OPRD1 inv inactive, HTR5A inv ag inactive, HTR5A ag 14.0, DAGLB inhibitor inactive and Arr AP2 block inactive.
Screening Cc1ccc(C)c(S(=O)(=O)/N=C2\C=C(NS(=O)(=O)c3ccccc3)C(=O)c3ccccc32)c1 returned MOR-DOR ag inactive, OPRM1-OPRD1 inv inactive, HTR5A inv ag inactive, HTR5A ag inactive, DAGLB inhibitor inactive and Arr AP2 block inactive.
COCCNC(=O)C1CCC(CNS(=O)(=O)c2ccc3c(c2)CC(C)N3C(=O)C2CC2)CC1 (stereo unspecified) was read as MOR-DOR ag inactive, OPRM1-OPRD1 inv inactive, HTR5A inv ag inactive, HTR5A ag 12.4, DAGLB inhibitor inactive and Arr AP2 block inactive.
`O=[N+]([O-])c1ccccc1SNc1ccccc1` gave DAGLB inhibitor inactive.
For CCCOC(=O)c1cccc(Nc2nc(-c3cccnc3)nc3ccccc23)c1 the results were MOR-DOR ag inactive, OPRM1-OPRD1 inv inactive, HTR5A inv ag inactive, HTR5A ag 14.1, DAGLB inhibitor inactive and Arr AP2 block inactive.
CC(c1ccccc1)C1CC(=O)N(c2ccccc2)C1=O (stereo unspecified) was read as MOR-DOR ag inactive, OPRM1-OPRD1 inv 35, HTR5A inv ag 36, HTR5A ag inactive, DAGLB inhibitor inactive and Arr AP2 block inactive.
`C[C@H](CO)N1C[C@H](C)[C@H](CN(C)Cc2ccc(-c3ccccc3)cc2)Oc2ccc(NS(=O)(=O)c3ccccc3)cc2CC1=O` gave MOR-DOR ag inactive, OPRM1-OPRD1 inv inactive, HTR5A inv ag inactive, HTR5A ag 14, DAGLB inhibitor inactive and Arr AP2 block inactive.
`CCCn1ncc(CN2CCC(n3nccc3NC(=O)c3ccccc3OC)CC2)c1C` gave MOR-DOR ag inactive, OPRM1-OPRD1 inv inactive, HTR5A inv ag inactive, HTR5A ag inactive, DAGLB inhibitor inactive and Arr AP2 block inactive.
